The values that follow come from ChEMBL document CHEMBL1156430, “Identification of NVP-TAE684, a potent, selective, and efficacious inhibitor of NPM-ALK” (Proc Natl Acad Sci U S A, 2007).

Data set [1] concerns KARPAS-299. Nature of the data set: Antilymphomal activity against human Karpas299 cells xenografted in SCIDbeige mouse assessed as reduction in CD30 expression in lymph nodes after 3.5 weeks of […] at 10 mg/kg for 3 days. The data set is classed as functional, organism-based. More on the design: dose 10 mg/kg. Put shortly:
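Female Fox Chase SCID_Beige mice given Karpas-299 cells i.v. and left 3.5 weeks until lymphomas were palpable. Then dosed at 10 mg/kg or vehicle for 3 days. Killed 4 h after the third dose. Excised lymph node sections scored for CD30 by immunohistochemistry.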

Data set [2] is described as follows: Cytotoxicity against mouse parental Ba/F3 cells assessed as luciferase expression up to 1 uM after 2 to 3 days. The data set is classed as cell-based. As to conditions: baf3. Put shortly:
(§1)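 Ba/F3 cells carrying luciferase, either parental (with IL-3) or transformed by NPM-ALK or TEL-kinase fusions, 25,000 per well with serial dilutions or DMSO for 2–3 days. Bright-Glo luminescence taken as proliferation/survival. IC50 from curve fit.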

For data set [3], the system named is KARPAS-299. The data set can be described thus: Cell cycle arrest in human Karpas299 cells by accumulation in G1 phase at 25 nM after 72 hrs. The data set is classed as functional. Put shortly:
(§2)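 Karpas-299 cells exposed to 25 nM or DMSO for 24, 48 and 72 h, then fixed, stained with propidium iodide and analyzed for cell cycle distribution by flow cytometry. Three separate experiments.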

The target of data set [4] is T1, Signal transducer and activator of transcription 5A (Homo sapiens) (UniProt P42229).
T1 sequence (whole entry): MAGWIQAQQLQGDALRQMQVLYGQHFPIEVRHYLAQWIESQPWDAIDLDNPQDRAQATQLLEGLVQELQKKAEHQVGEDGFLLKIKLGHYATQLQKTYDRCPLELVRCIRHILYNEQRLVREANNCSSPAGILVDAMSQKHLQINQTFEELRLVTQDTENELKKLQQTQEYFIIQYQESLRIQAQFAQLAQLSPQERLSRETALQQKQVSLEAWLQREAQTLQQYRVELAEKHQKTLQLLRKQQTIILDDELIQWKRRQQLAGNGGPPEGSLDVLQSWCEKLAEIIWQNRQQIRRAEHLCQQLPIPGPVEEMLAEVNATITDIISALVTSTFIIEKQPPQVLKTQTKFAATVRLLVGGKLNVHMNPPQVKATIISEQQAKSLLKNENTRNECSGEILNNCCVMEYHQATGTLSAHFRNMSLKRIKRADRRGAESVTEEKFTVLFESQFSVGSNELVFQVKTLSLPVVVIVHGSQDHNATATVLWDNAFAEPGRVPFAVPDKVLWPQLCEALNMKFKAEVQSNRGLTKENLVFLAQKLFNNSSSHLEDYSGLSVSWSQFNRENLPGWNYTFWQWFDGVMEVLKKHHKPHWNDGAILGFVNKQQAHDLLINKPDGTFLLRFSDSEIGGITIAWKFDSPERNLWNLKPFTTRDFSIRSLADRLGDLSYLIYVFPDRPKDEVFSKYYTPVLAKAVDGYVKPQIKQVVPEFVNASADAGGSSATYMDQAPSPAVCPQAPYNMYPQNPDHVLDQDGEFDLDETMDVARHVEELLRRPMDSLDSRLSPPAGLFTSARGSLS
Nature of the data set: Inhibition of STAT5 phosphorylation in human Karpas299 cells. The data set is classed as cell-based. As to conditions: KARPAS-299. Put shortly: (§3)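 Ba/F3 NPM-ALK, Karpas-299 or SU-DHL-1 cells treated for 4 h with DMSO or increasing concentrations. STAT3 and STAT5 phosphorylation read by Western blot of lysates.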

A short description of data set [5]: Antiproliferative activity against mouse Ba/F3 NPM-ALK cells assessed as luciferase expression after 2 to 3 days. The data set is classed as functional, cell-based. Put shortly: as §1
Data set [6] has as its target Signal transducer and activator of transcription 3 (Mus musculus) (UniProt P42227). The data set can be described thus: Inhibition of STAT3 phosphorylation in mouse Ba/F3 NPM-ALK cells. The data set is classed as cell-based. Put shortly: as §3
For another data set, the system named is Mus musculus. Nature of the data set: Toxicity in mouse Ba/F3 NPM-ALK cells xenografted in SCID beige mouse assessed as reduction in spleen weight at 10 mg/kg, po. It counts as organism-based. More on the design: dose 10 mg/kg, route oral; scale not given: the % may be the effect or the level left. As to conditions: in vivo.
Data set [7] concerns the target T1, Signal transducer and activator of transcription 5A (Homo sapiens). The data set can be described thus: Inhibition of STAT5 phosphorylation in human SUDHL1 cells. The data set is classed as cell-based. Put shortly: as §3
Data set [8] in a line: Induction of apoptosis in mouse Ba/F3 NPM-ALK cells at 50 nM after 48 hrs by annexin V assay. It counts as functional. Put shortly:
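Parental Ba/F3 (with IL-3), Ba/F3 NPM-ALK or SU-DHL-1 cells treated with 50 nM or DMSO for 48 h. Annexin V/7-AAD staining read by flow cytometry; percent Annexin V-positive cells counted.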

Data set [9] is described as follows: Elimination half life in human Karpas299 cells xenografted SCID beige mouse at 20 mg/kg, po. More on the design: dose 20 mg/kg, route oral. It counts as ADME, organism-based, KARPAS-299. As to conditions: in vivo. Put shortly:
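Mice given a single oral dose of 20 mg/kg as a solution in 10% 1-methyl-2-pyrrolidinone/90% PEG 300. Plasma levels measured to give Cmax, bioavailability and elimination half-life.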

Another data set has as its system BaF3. Nature of the data set: Inhibition of mouse wild type BaF3/WT Luc+ cell proliferation. It counts as functional, cell-based. Put shortly:
as §1

In data set [10] the target is Signal transducer and activator of transcription 3 (Homo sapiens) (UniProt P40763). The data set can be described thus: Inhibition of STAT3 phosphorylation in human SUDHL1 cells. It counts as cell-based. Put shortly:
as §3

In a further data set the test system is BCR-ABL. The data set can be described thus: Antilymphomal activity against mouse Ba/F3 BCR-ABL cells xenografted in SCID beige mouse assessed as reduction in bioluminescence signal at 10 mg/kg, po once daily after 2 weeks. It counts as functional, organism-based. More on the design: dose 10 mg/kg. Put shortly: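 Female Fox Chase SCID_Beige mice injected in the tail vein with 1 × 10⁶ luciferase-expressing Ba/F3 BCR-ABL or Ba/F3 NPM-ALK cells. From 72 h, 10 mg/kg given orally once daily in 10% 1-methyl-2-pyrrolidinone/90% PEG 300, or vehicle. Bioluminescence imaged after 2 weeks; spleens weighed.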

The test system of data set [11] is KARPAS-299. The data set can be described thus: Induction of apoptosis in human Karpas299 cells at 50 nM after 48 hrs by annexin V assay. The data set is classed as functional. As to conditions: in the assay text read “72 hrs” for “48 hrs”. Put shortly:
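Karpas-299 cells given 50 nM or DMSO, with flow cytometry every 24 h up to 72 h. Annexin V staining gave the percent of positive cells.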

Data set [12] deals with KARPAS-299. The data set can be described thus: Cell cycle arrest in human Karpas299 cells by accumulation in S phase at 25 nM after 72 hrs. The data set is classed as functional. Put shortly: as §2
In data set [13] the test system is KARPAS-299. Nature of the data set: Antilymphomal activity against human Karpas299 cells xenografted in SCID beige mouse assessed as reduction in downstream target STAT3 phosphorylation after 3.5 weeks of […] at 10 mg/kg for 3 days. It counts as functional, organism-based. More on the design: dose 10 mg/kg. Put shortly: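 Female Fox Chase SCID_Beige mice given 1 × 10⁶ Karpas-299 cells by tail vein. Treatment began at 3.5 weeks, once palpable lymphomas had formed. Drug at 10 mg/kg or vehicle for 3 days, 3 mice per arm. Killed 4 h after the third dose. Excised lymph nodes immunoblotted for NPM-ALK and Stat3 phosphorylation.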

The test system of data set [14] is KARPAS-299. Nature of the data set: Inhibition of human Karpas299 cells assessed as reduction in CD30 receptor expression on cell surface after 24 hrs. It counts as functional. More on the design: scale not given: the % may be the effect or the level left. Put shortly: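 Karpas-299 cells cultured with drug for 24 h. Surface CD30 receptor expression then measured.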

Active and inactive are the calls of the source. The rule behind the calls is not given here.

Sequence of Signal transducer and activator of transcription 3 (Mus musculus) (P42227 whole entry): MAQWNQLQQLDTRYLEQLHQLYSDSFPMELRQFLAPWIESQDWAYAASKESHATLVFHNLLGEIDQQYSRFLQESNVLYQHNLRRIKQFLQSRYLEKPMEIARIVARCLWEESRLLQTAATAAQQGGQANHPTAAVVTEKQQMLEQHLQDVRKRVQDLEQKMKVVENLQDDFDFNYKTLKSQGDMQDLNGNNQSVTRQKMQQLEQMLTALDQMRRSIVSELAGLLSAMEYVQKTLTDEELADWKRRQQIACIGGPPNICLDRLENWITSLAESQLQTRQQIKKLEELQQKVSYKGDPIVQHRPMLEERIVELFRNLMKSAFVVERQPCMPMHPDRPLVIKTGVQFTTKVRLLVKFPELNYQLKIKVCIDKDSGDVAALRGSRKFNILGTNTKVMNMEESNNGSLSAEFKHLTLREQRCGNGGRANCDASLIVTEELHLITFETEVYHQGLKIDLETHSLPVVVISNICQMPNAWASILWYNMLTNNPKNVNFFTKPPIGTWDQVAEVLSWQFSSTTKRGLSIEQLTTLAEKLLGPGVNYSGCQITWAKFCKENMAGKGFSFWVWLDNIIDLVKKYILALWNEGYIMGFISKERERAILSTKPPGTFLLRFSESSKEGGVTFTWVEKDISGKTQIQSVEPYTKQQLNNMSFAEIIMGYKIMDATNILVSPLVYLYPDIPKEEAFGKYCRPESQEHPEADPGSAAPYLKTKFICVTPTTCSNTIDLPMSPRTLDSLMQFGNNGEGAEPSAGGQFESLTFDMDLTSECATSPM
Sequence of Signal transducer and activator of transcription 3 (Homo sapiens) (P40763 whole entry): as the sequence (P42227 whole entry) above, with D760E counted along it

As for `COc1cc(N2CCC(N3CCN(C)CC3)CC2)ccc1Nc1ncc(Cl)c(Nc2ccccc2S(=O)(=O)C(C)C)n1` [TAE-684], the result in the data set with KARPAS-299 [1] and in the data set with KARPAS-299 [13] was Active. The Activity result in [2] is “Not Active”; in the data set on KARPAS-299 [3], 72%; in [4], “Dose-dependent effect”; in data set [6], “Dose-dependent effect”; in the data set on Mus musculus, 80%; in data set [7], “Dose-dependent effect”. Also, the Activity in data set [8] is 85%; in [10] it was “Dose-dependent effect”; with KARPAS-299 [11], 20%; in the data set with KARPAS-299 [12] it was 14%; with KARPAS-299 [14], 80%. Moreover, the values for the IC50 (in data set [5]; with BaF3) were 0.003 µM and 2.75 µM, respectively. In data set [9], this molecule gave a half-life of 12 h. Moreover, the outcome with BCR-ABL was inactive.
